According to ChEMBL document CHEMBL1177875, “Antitumor activity of (-)-alpha-bisabolol-based thiosemicarbazones against human tumor cell lines” (2010):

Experiments:
Format in all cases: functional
[1] = test system: UACC-62; test: Cytotoxicity against human UACC62 cells by sulforhodamine B assay
Summary of the method: (§1)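 Growth of the human tumor cell line was read colorimetrically with sulforhodamine B, following the NCI standard protocol, with doxorubicin as positive control. Compounds were tested at four concentrations in 10-fold dilutions (0.25 to 250). Dose-response curves gave GI50 (the concentration for 50% growth inhibition), TGI (total growth inhibition) and LC50 (50% cell death).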

[2] = test system: MCF7; test: Cytotoxicity against human MCF7 cells by sulforhodamine B assay; details: for CC50: read-out: LC50 (the source's name); summary of the method: as §1
[3] = Cytotoxicity against human NCI/ADR cells by sulforhodamine B assay; details: NCI/ADR-RES; for CC50: read-out: LC50 (the source's name); summary of the method: as §1
[4] = test system: NCI-H460; test: Cytotoxicity against human NCI-H460 cells by sulforhodamine B assay; details: for CC50: read-out: LC50 (the source's name); summary of the method: as §1
[5] = Cytotoxicity against human PCO3 cells by sulforhodamine B assay; details: for CC50: read-out: LC50 (the source's name); summary of the method: as §1
[6] = test system: OVCAR-3; test: Cytotoxicity against human OVCAR-3 cells by sulforhodamine B assay; details: for CC50: read-out: LC50 (the source's name); summary of the method: as §1
[7] = test system: HT-29; test: Cytotoxicity against human HT-29 cells by sulforhodamine B assay; details: for CC50: read-out: LC50 (the source's name); summary of the method: as §1
[8] = test system: K562; test: Cytotoxicity against human K562 cells by sulforhodamine B assay; details: for CC50: read-out: LC50 (the source's name); summary of the method: as §1

| SMILES | GI50 [1] | LC50 (50% cell kill) [1] | TGI [1] | GI50 [2] | TGI [2] | CC50 [2] | CC50 [3] | GI50 [4] | TGI [4] | CC50 [4] | GI50 [5] | TGI [5] | CC50 [5] | GI50 [6] | TGI [6] | CC50 [6] | GI50 [7] | TGI [7] | CC50 [7] | GI50 [8] | also measured |
| --- | --- | --- | --- | --- | --- | --- | --- | --- | --- | --- | --- | --- | --- | --- | --- | --- | --- | --- | --- | --- | --- |
| CC1=CC[C@@H]([C@@](C)(O)CCCC(C)(C)NC(=S)N/N=C\c2ccccc2Cl)CC1 | 53.3 µM | > 100 µM | > 100 µM | 31.2 µM | > 100 µM | > 100 µM | > 100 µM | 24.6 µM | > 100 µM | > 100 µM | 18.8 µM | > 100 µM | > 100 µM | 42 µM | > 100 µM | > 100 µM | 23.7 µM | > 100 µM | > 100 µM | 150 nM | GI50 [3]: > 100 µM; TGI [3]: > 100 µM; TGI [8]: 4.11 µM; CC50 [8]: 8.5 µM |
| CC1=CC[C@@H]([C@@](C)(O)CCCC(C)(C)NC(=S)N/N=C\c2ccc(N(C)C)cc2)CC1 | > 100 µM | > 100 µM | > 100 µM | 14 µM | > 100 µM | > 100 µM | > 100 µM | 19.6 µM | > 100 µM | > 100 µM | 13.7 µM | > 100 µM | > 100 µM | 3.6 µM | > 100 µM | > 100 µM | 27.7 µM | > 100 µM | > 100 µM | 80 nM | GI50 [3]: 25.2 µM; TGI [3]: > 100 µM; TGI [8]: 42 µM; CC50 [8]: > 100 µM |
| CC1=CC[C@@H]([C@@](C)(O)CCCC(C)(C)NC(=S)N/N=C\c2ccccc2)CC1 | 12.7 µM | 48.4 µM | 43.8 µM | 7.72 µM | 28.7 µM | 60.4 µM | 59.9 µM | 38.4 µM | > 100 µM | > 100 µM | 8.47 µM | 36.2 µM | > 100 µM | 6.97 µM | 12.9 µM | 43.6 µM | 9.96 µM | 36.5 µM | 57.4 µM | 130 nM | GI50 [3]: 6.97 µM; TGI [3]: 23.8 µM; TGI [8]: 20.9 µM; CC50 [8]: > 100 µM |
| CC1=CC[C@@H]([C@@](C)(O)CCCC(C)(C)NC(=S)N/N=C\c2ccc(C)cc2)CC1 | 11.6 µM | 52.3 µM | 39 µM | 7.23 µM | > 100 µM | > 100 µM | > 100 µM | 10.1 µM | > 100 µM | > 100 µM | 6.75 µM | 45.7 µM | > 100 µM | 6.02 µM | 11.8 µM | 45.3 µM | 10.4 µM | 80.4 µM | > 100 µM | 140 nM | GI50 [3]: 6.51 µM; TGI [3]: 30.5 µM; TGI [8]: 7.95 µM; CC50 [8]: > 100 µM |
| COc1ccc(/C=N\NC(=S)NC(C)(C)CCC[C@](C)(O)[C@@H]2CC=C(C)CC2)cc1 | 7.42 µM | 48.5 µM | 22.1 µM | 6.5 µM | 94.9 µM | > 100 µM | > 100 µM | 5.1 µM | > 100 µM | > 100 µM | 7.66 µM | 76 µM | > 100 µM | 6.5 µM | 15.8 µM | 46.2 µM | 7.42 µM | 35.1 µM | > 100 µM | 220 nM | GI50 [3]: 6.73 µM; TGI [3]: 57 µM; TGI [8]: 34.9 µM; CC50 [8]: > 100 µM |
| CC1=CC[C@@H]([C@@](C)(O)CCCC(C)(C)NC(=S)N/N=C\c2ccc(O)cc2)CC1 | 8.87 µM | 55.6 µM | 40.1 µM | 6.23 µM | 21.2 µM | 56.4 µM | > 100 µM | 1.46 µM | 20.7 µM | > 100 µM | 6.23 µM | 13.9 µM | 50.1 µM | 6.23 µM | 17.4 µM | 54.4 µM | 8.15 µM | 31.5 µM | 58.5 µM | 600 nM | TGI [8]: 31.1 µM; CC50 [8]: > 100 µM |
| CC1=CC[C@@H]([C@@](C)(O)CCCC(C)(C)NC(=S)NN)CC1 | 18.5 µM | > 100 µM | > 100 µM | 15.3 µM | 84.2 µM | > 100 µM | > 100 µM | 12.8 µM | 84 µM | > 100 µM | 26.8 µM | > 100 µM | > 100 µM | 17.2 µM | > 100 µM | > 100 µM | 49.4 µM | > 100 µM | > 100 µM | 20 nM | GI50 [3]: 0.76 µM; TGI [3]: 29 µM; TGI [8]: 0.38 µM; CC50 [8]: 9.58 µM |
| CC1=CC[C@@H]([C@@](C)(O)CCCC(C)(C)NC(=S)N/N=C\c2cccc([N+](=O)[O-])c2)CC1 | 7.84 µM | 49.3 µM | 24.7 µM | 6.72 µM | 18.3 µM | 47.3 µM | > 100 µM | 8.29 µM | 68.6 µM | > 100 µM | 5.6 µM | 20.7 µM | 52.5 µM | 8.51 µM | 40.8 µM | > 100 µM | 14.1 µM | 57.1 µM | > 100 µM | 20 nM | GI50 [3]: 6.72 µM; TGI [3]: 38 µM; TGI [8]: 0.56 µM; CC50 [8]: 12.6 µM |
| CC1=CC[C@@H]([C@@](C)(O)CCCC(C)(C)NC(=S)N/N=C\c2ccc([N+](=O)[O-])cc2)CC1 | 20.8 µM | > 100 µM | 62.2 µM | 17.7 µM | > 100 µM | > 100 µM | > 100 µM | 10.1 µM | > 100 µM | > 100 µM | 18.1 µM | > 100 µM | > 100 µM | 13.4 µM | 88.6 µM | > 100 µM | 12.3 µM | 62.8 µM | > 100 µM | 4220 nM | GI50 [3]: 12.8 µM; TGI [3]: > 100 µM; TGI [8]: 9.56 µM; CC50 [8]: 45.5 µM |
| CC1=CC[C@@H]([C@@](C)(O)CCCC(C)(C)NC(=S)N/N=C\c2ccccc2[N+](=O)[O-])CC1 | 6.05 µM | 49.3 µM | 16.6 µM | 18.6 µM | > 100 µM | > 100 µM | > 100 µM | 20.6 µM | > 100 µM | > 100 µM | 39.9 µM | > 100 µM | > 100 µM | 7.39 µM | 16.2 µM | 41.9 µM | 6.94 µM | 16.8 µM | 44.4 µM | 190 nM | GI50 [3]: 20.4 µM; TGI [3]: > 100 µM; TGI [8]: 7.84 µM; CC50 [8]: > 100 µM |
